ChEMBL document CHEMBL1142991, “Structure-activity relationship study to understand the estrogen receptor-dependent gene activation of aryl- and alkyl-substituted 1H-imidazoles” (J Med Chem, 2007)
Active and inactive are the calls of the source. The calls are words filed in the database; no cut-off is given here.

Tests used:
[1] = biological target: T1, Estrogen receptor (Bos taurus) (UniProt P49884); assay: Displacement of [3H]estradiol from calf ER alpha after 16 hrs relative to estradiol
T1 sequence (whole entry): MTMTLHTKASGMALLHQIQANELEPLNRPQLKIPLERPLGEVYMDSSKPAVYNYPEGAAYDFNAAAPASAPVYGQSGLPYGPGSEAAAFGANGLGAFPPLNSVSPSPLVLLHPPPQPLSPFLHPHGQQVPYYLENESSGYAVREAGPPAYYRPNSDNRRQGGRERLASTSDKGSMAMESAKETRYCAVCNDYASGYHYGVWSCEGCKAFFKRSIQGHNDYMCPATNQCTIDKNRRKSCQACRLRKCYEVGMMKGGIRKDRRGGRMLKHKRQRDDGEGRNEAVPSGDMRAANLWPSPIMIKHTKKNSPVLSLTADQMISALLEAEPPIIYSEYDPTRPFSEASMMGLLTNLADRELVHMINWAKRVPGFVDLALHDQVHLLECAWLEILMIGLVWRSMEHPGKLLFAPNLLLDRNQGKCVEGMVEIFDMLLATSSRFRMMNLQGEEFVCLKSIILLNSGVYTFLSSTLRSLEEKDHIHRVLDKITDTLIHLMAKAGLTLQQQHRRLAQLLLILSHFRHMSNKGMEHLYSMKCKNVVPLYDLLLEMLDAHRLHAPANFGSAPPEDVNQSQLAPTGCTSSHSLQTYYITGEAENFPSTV
Method in brief: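 Calf uterine cytosol as receptor source, shaken with 17β-[³H]estradiol and competitor at 4 °C for 16 h; dextran-coated charcoal stop, centrifugation, supernatant radioactivity counted. Six competitor concentrations; % bound label plotted against log concentration, and the concentration giving 50% displacement taken for competitor and for unlabeled estradiol to give relative binding affinity.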

MCF7-2A [2] = assay: Activation of transcriptional activity at ERalpha expressed in MCF7-2a cells assessed as luciferase expression at 10 uM relative to estradiol; format: functional, cell-based, Homo sapiens; details: for EC50: Homo sapiens, MCF7-2A, in the assay text read “relative to estradiol” for “at 10 uM relative to estradiol”
Method in brief: (§1)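 Reporter cells: MCF-7-2a (stable ERE_wtcluc) kept one week in DMEM with L-glutamine, antibiotics, dextran/charcoal-treated BCS (50 mL/L); seeded ~2.2 × 10⁵ cells/mL in six-well plates, compound added after 24 h at 10^-5 to 10^-10 M, 50 h incubation; lysed, luciferase luminescence read 10 s, normalized to Bradford protein; expressed as % of 10^-8 M estradiol; triplicate, single experiment.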

MCF7-2A [3] = assay: Activation of transcriptional activity at ERalpha expressed in MCF7-2a cells assessed as luciferase expression relative to estradiol; format: functional, cell-based; details: Homo sapiens; method in brief: as §1
Homo sapiens = organism: Homo sapiens; assay: Decrease in COX activity

| Compound | RBA [1] | Activity (MCF7-2A [2]) | other results |
| --- | --- | --- | --- |
| CCc1c(-c2ccc(O)cc2)nc(-c2ccccc2)n1-c1ccc(O)cc1 |  | 90% | EC50 (MCF7-2A [3]): 61 nM |
| CCc1c(-c2ccc(O)cc2)nc(-c2ccc(O)cc2)n1-c1ccc(O)cc1 | 0.11% | 140% | EC50 (MCF7-2A [2]): 77 nM |
| Cc1c(-c2ccc(O)cc2)nc(-c2ccc(O)cc2)n1-c1ccc(O)cc1 |  | 100% | EC50 (MCF7-2A [2]): 140 nM |
| Oc1ccc(-c2cn(-c3ccc(O)cc3)c(-c3ccc(O)cc3Cl)n2)cc1 |  |  | Activity (Homo sapiens): inactive |
| Oc1ccc(-c2nc(-c3ccc(O)cc3Cl)n(-c3ccc(O)cc3)c2-c2ccccc2)cc1 |  | 50% |  |
| Oc1ccc(-c2nc(-c3ccc(O)cc3)n(-c3ccc(O)cc3)c2-c2ccccc2)cc1 |  | 100% | EC50 (MCF7-2A [2]): 350 nM |
| Oc1ccc(-c2nc(-c3ccc(O)cc3Cl)cn2-c2ccc(O)cc2)cc1 |  |  | Activity (Homo sapiens): Active |
| CCc1c(-c2ccc(O)cc2)nc(-c2ccc(O)cc2)n1-c1ccccc1 |  | 60% |  |
| Oc1ccc(-c2nc(-c3ccc(O)cc3Cl)c(-c3ccccc3)n2-c2ccc(O)cc2)cc1 |  | 40% |  |

Continued, in another order:

| RBA [1] | Compound | Activity (MCF7-2A [2]) | other results |
| --- | --- | --- | --- |
| 0.11% | Cc1c(-c2ccc(O)cc2Cl)nc(-c2ccc(O)cc2Cl)n1-c1ccc(O)cc1 |  |  |
| 0.19% | CCc1c(-c2ccc(O)cc2)nc(-c2ccc(O)cc2Cl)n1-c1ccc(O)cc1 |  | EC50 (MCF7-2A [3]): 480 nM |
| 0.09% | Oc1ccc(-n2cc(-c3ccc(O)cc3Cl)nc2-c2ccc(O)cc2Cl)cc1 |  | Activity (Homo sapiens): Active |
